Columns and labels:
Rattus norvegicus [1] = experiment: Biodistribution of [18F]AFE in rat frontal cortex at 10 min postinjection in vivo; type: ADME, organism-based
How it was run: (§1)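 Male Sprague-Dawley rats, three per group, received ~20 µCi of the F-18 radioligand in saline by tail-vein injection. Rats were anesthetized with CO2 and decapitated at 10, 30, 60, 90 or 120 min. Blood and brain regions were weighed and gamma-counted. %ID/g was decay- and tail-residual-corrected against F-18 standards made from the injectate and reported as mean ± SD.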

Rattus norvegicus [2] = experiment: Biodistribution of [18F]AFE in rat thalamus at 60 min postinjection in vivo; type: ADME, organism-based; settings: 1 h; how it was run: as §1
Rattus norvegicus [3] = experiment: Biodistribution of [18F]AFE in rat cerebellum at 60 min postinjection in vivo; type: ADME, organism-based; settings: 1 h; how it was run: as §1
Rattus norvegicus [4] = experiment: Biodistribution of [18F]AFE in rat thalamus at 90 min postinjection in vivo; type: ADME, organism-based; settings: 1.5 h; how it was run: as §1
Rattus norvegicus [5] = species on record: Rattus norvegicus; experiment: Specific binding of [18F]-AFA in thalamus of rat pretreated with compound 7e; n=3; type: functional
Rattus norvegicus [6] = experiment: Biodistribution of [18F]AFE in rat thalamus at 120 min postinjection in vivo; type: ADME, organism-based; settings: 2 h; how it was run: as §1
Rattus norvegicus [7] = experiment: Biodistribution of [18F]AFE in rat hypothalamus at 30 min postinjection in vivo; type: ADME, organism-based; settings: 0.5 h; how it was run: as §1
Rattus norvegicus [8] = experiment: Biodistribution of [18F]AFE in rat striatum at 30 min postinjection in vivo; type: ADME, organism-based; settings: 0.5 h; how it was run: as §1
Rattus norvegicus [9] = experiment: Biodistribution of [18F]AFE in rat hypothalamus at 60 min postinjection in vivo; type: ADME, organism-based; settings: 1 h; how it was run: as §1
Rattus norvegicus [10] = experiment: Biodistribution of [18F]AFE in rat hippocampus at 60 min postinjection in vivo; type: ADME, organism-based; settings: 1 h; how it was run: as §1
Rattus norvegicus [11] = experiment: Biodistribution of [18F]AFE in rat hippocampus at 30 min postinjection in vivo; type: ADME, organism-based; settings: 0.5 h; how it was run: as §1
Rattus norvegicus [12] = experiment: Biodistribution of [18F]AFE in rat thalamus at 30 min postinjection in vivo; type: ADME, organism-based; settings: 0.5 h; how it was run: as §1
Rattus norvegicus [13] = experiment: Biodistribution of [18F]AFE in rat hippocampus at 120 min postinjection in vivo; type: ADME, organism-based; settings: 2 h; how it was run: as §1
Rattus norvegicus [14] = experiment: Biodistribution of [18F]-AFE in rat frontal cortex at 30 min postinjection in vivo; type: ADME, organism-based; settings: 0.5 h
How it was run: (§2)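 Male Sprague-Dawley rats, three per time point, received the F-18 radioligand in saline (~20 µCi per rat at injection) by tail vein. Under CO2 anesthesia they were decapitated at 10, 30, 60, 90 or 120 min. Blood and dissected brain regions were weighed and gamma counted. Activity was decay-corrected, and injected dose was corrected for tail residual activity. Uptake was expressed as %ID/g versus injectate standards, mean ± SD.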

Rattus norvegicus [15] = experiment: Biodistribution of [18F]AFE in rat cerebellum at 90 min postinjection in vivo; type: ADME, organism-based; settings: 1.5 h; how it was run: as §1
Rattus norvegicus [16] = species on record: Rattus norvegicus; experiment: Specific binding of [18F]AFA in frontal cortex of rat pretreated with compound 7e; n=3; type: functional
Rattus norvegicus [17] = experiment: Biodistribution of [18F]AFE in rat frontal cortex at 90 min postinjection in vivo; type: ADME, organism-based; settings: 1.5 h; how it was run: as §1
Rattus norvegicus [18] = experiment: Biodistribution of [18F]AFE in rat hippocampus at 10 min postinjection in vivo; type: ADME, organism-based; how it was run: as §1
Rattus norvegicus [19] = experiment: Biodistribution of [18F]AFE in rat frontal cortex at 60 min postinjection in vivo; type: ADME, organism-based; settings: 1 h; how it was run: as §1
Rattus norvegicus [20] = experiment: Biodistribution of [18F]-AFE in rat cerebellum at 30 min postinjection in vivo; type: ADME, organism-based; settings: 0.5 h; how it was run: as §2
Rattus norvegicus [21] = experiment: Biodistribution of [18F]AFE in rat striatum at 120 min postinjection in vivo; type: ADME, organism-based; settings: 2 h; how it was run: as §1
Rattus norvegicus [22] = experiment: Biodistribution of [18F]AFE in rat hypothalamus at 90 min postinjection in vivo; type: ADME, organism-based; settings: 1.5 h; how it was run: as §1
Rattus norvegicus [23] = experiment: Biodistribution of [18F]-AFE in rat striatum 60 min postinjection in vivo; type: ADME, organism-based; settings: 1 h; how it was run: as §2
Rattus norvegicus [24] = experiment: Biodistribution of [18F]AFE in rat blood at 60 min postinjection in vivo; type: ADME, organism-based; settings: 1 h; how it was run: as §1
Rattus norvegicus [25] = experiment: Biodistribution of [18F]AFE in rat blood at 10 min postinjection in vivo; type: ADME, organism-based; how it was run: as §1
Rattus norvegicus [26] = experiment: Biodistribution of [18F]AFE in rat blood at 90 min postinjection in vivo; type: ADME, organism-based; settings: 1.5 h; how it was run: as §1
Rattus norvegicus [27] = experiment: Biodistribution of [18F]AFE in rat hippocampus at 90 min postinjection in vivo; type: ADME, organism-based; settings: 1.5 h; how it was run: as §1
Rattus norvegicus [28] = experiment: Biodistribution of [18F]AFE in rat thalamus at 10 min postinjection in vivo; type: ADME, organism-based; how it was run: as §1
Rattus norvegicus [29] = experiment: Biodistribution of [18F]-AFE in rat striatum at 90 min postinjection in vivo; type: ADME, organism-based; settings: 1.5 h; how it was run: as §2
Rattus norvegicus [30] = species on record: Rattus norvegicus; experiment: Specific binding of [18F]AFA in hypothalamus of rat pretreated with compound 7e; n=3; type: functional
Rattus norvegicus [31] = experiment: Biodistribution of [18F]AFE in rat blood at 120 min postinjection in vivo; type: ADME, organism-based; settings: 2 h; how it was run: as §1
Rattus norvegicus [32] = experiment: Biodistribution of [18F]AFE in rat frontal cortex at 120 min postinjection in vivo; type: ADME, organism-based; settings: 2 h; how it was run: as §1
Rattus norvegicus [33] = species on record: Rattus norvegicus; experiment: Specific binding of [18F]AFA in striatum of rat pretreated with compound 7e; n=3; type: functional
Rattus norvegicus [34] = experiment: Biodistribution of [18F]-AFE in rat cerebellum at 120 min postinjection in vivo; type: ADME, organism-based; settings: 2 h; how it was run: as §2
Rattus norvegicus [35] = species on record: Rattus norvegicus; experiment: Specific binding of [18F]AFA in hippocampus of rat pretreated with compound 7e; n=3; type: functional
Rattus norvegicus [36] = experiment: Biodistribution of [18F]AFE in rat hypothalamus at 10 min postinjection in vivo; type: ADME, organism-based; how it was run: as §1
Rattus norvegicus [37] = experiment: Biodistribution of [18F]AFE in rat hypothalamus at 120 min postinjection in vivo; type: ADME, organism-based; settings: 2 h; how it was run: as §1
Rattus norvegicus [38] = experiment: Biodistribution of [18F]-AFE in rat blood at 30 min postinjection in vivo; type: ADME, organism-based; settings: 0.5 h; how it was run: as §2
Rattus norvegicus [39] = experiment: Biodistribution of [18F]-AFE in rat striatum at 10 min postinjection in vivo; type: ADME, organism-based; how it was run: as §2
Rattus norvegicus [40] = experiment: Biodistribution of [18F]AFE in rat cerebellum at 10 min postinjection in vivo; type: ADME, organism-based; how it was run: as §1

Work on CN(C)Cc1ccccc1Sc1ccc(CC[18F])cc1N yielded a Biodistribution (Rattus norvegicus [1]) of 0.62 %ID/g, a Biodistribution (Rattus norvegicus [2]) of 0.27 %ID/g and a Biodistribution (Rattus norvegicus [3]) of 0.06 %ID/g. It also gave a Biodistribution (Rattus norvegicus [4]) of 0.17 %ID/g, a Specific binding (Rattus norvegicus [5]) of 1.06 %ID/g and a Biodistribution (Rattus norvegicus [6]) of 0.13 %ID/g. For the same compound, the Biodistribution (Rattus norvegicus [7]) was 0.41 %ID/g, the Biodistribution (Rattus norvegicus [8]) was 0.33 %ID/g and the Biodistribution (Rattus norvegicus [9]) was 0.24 %ID/g. The Biodistribution (Rattus norvegicus [10]) was 0.17 %ID/g, the Biodistribution (Rattus norvegicus [11]) was 0.27 %ID/g and the Biodistribution (Rattus norvegicus [12]) was 0.39 %ID/g. It also gave a Biodistribution (Rattus norvegicus [13]) of 0.07 %ID/g, a Biodistribution (Rattus norvegicus [14]) of 0.32 %ID/g and a Biodistribution (Rattus norvegicus [15]) of 0.03 %ID/g. The Specific binding (Rattus norvegicus [16]) was 0.48 %ID/g, the Biodistribution (Rattus norvegicus [17]) was 0.08 %ID/g and the Biodistribution (Rattus norvegicus [18]) was 0.38 %ID/g. The Biodistribution (Rattus norvegicus [19]) was 0.19 %ID/g, the Biodistribution (Rattus norvegicus [20]) was 0.13 %ID/g and the Biodistribution (Rattus norvegicus [21]) was 0.08 %ID/g. It also gave a Biodistribution (Rattus norvegicus [22]) of 0.14 %ID/g, a Biodistribution (Rattus norvegicus [23]) of 0.21 %ID/g and a Biodistribution (Rattus norvegicus [24]) of 0.07 %ID/g. The Biodistribution (Rattus norvegicus [25]) was 0.25 %ID/g, the Biodistribution (Rattus norvegicus [26]) was 0.04 %ID/g and the Biodistribution (Rattus norvegicus [27]) was 0.09 %ID/g. For the same compound, the Biodistribution (Rattus norvegicus [28]) was 0.58 %ID/g, the Biodistribution (Rattus norvegicus [29]) was 0.1 %ID/g and the Specific binding (Rattus norvegicus [30]) was 1.21 %ID/g. For the same compound, the Biodistribution (Rattus norvegicus [31]) was 0.02 %ID/g, the Biodistribution (Rattus norvegicus [32]) was 0.06 %ID/g and the Specific binding (Rattus norvegicus [33]) was 0.61 %ID/g. It also gave a Biodistribution (Rattus norvegicus [34]) of 0.02 %ID/g, a Specific binding (Rattus norvegicus [35]) of 0.65 %ID/g and a Biodistribution (Rattus norvegicus [36]) of 0.51 %ID/g. For the same compound, the Biodistribution (Rattus norvegicus [37]) was 0.1 %ID/g, the Biodistribution (Rattus norvegicus [38]) was 0.13 %ID/g and the Biodistribution (Rattus norvegicus [39]) was 0.51 %ID/g. For the same compound, the Biodistribution (Rattus norvegicus [40]) was 0.28 %ID/g.

— ChEMBL document CHEMBL1145212, “Fluorinated diaryl sulfides as serotonin transporter ligands: synthesis, structure-activity relationship study, and in vivo evaluation of fluorine-18-labeled compounds as PET imaging agents” (J Med Chem, 2005)
